In ChEMBL document CHEMBL1155930, “Novel dimeric aryldiketo containing inhibitors of HIV-1 integrase: effects of the phenyl substituent and the linker orientation” (Bioorg Med Chem, 2008):

Key:
[1] = target: T1, Human immunodeficiency virus type 1 integrase (Human immunodeficiency virus 1, UniProt Q7ZJM1); experiment: Inhibition of wild-type HIV1 integrase 3'-processing activity using [32P]-labeled linear oligonucleotide substrate by polyacrylamide gel electrophoresis
Procedure, shortened: (§1)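 Wild-type IN (final 200 nM) preincubated with inhibitor for 30 min at 30 °C in buffer containing 50 mM NaCl, 1 mM HEPES pH 7.5, 50 μM EDTA, 50 μM DTT, 10% glycerol, 7.5 mM MnCl2, 0.1 mg/mL BSA, 10 mM 2-mercaptoethanol, 10% DMSO, 25 mM MOPS pH 7.2. Then 20 nM 5'-32P-labeled annealed 21-mer duplex added, 1 h more. Quenched with formamide loading dye. IC50 from log concentration vs percent inhibition.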

[2] = target: T1, Human immunodeficiency virus type 1 integrase; experiment: Inhibition of wild-type HIV1 integrase strand transfer activity using [32P]-labeled linear oligonucleotide substrate by polyacrylamide gel electrophoresis; procedure, shortened: as §1

T1 sequence (Q7ZJM1 whole entry): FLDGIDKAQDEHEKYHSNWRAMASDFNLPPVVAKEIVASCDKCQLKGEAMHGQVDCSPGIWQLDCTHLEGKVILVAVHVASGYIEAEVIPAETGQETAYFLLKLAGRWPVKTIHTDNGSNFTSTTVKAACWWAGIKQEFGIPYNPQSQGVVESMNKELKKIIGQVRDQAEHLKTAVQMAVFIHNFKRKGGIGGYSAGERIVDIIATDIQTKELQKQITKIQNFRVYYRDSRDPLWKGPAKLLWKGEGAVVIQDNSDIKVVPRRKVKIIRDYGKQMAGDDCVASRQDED

| IC50 [1] | IC50 [2] | Structure (SMILES) |
| --- | --- | --- |
| 56 µM | 1.8 µM | O=C(CC(=O)c1cccc(OCc2ccccc2)c1)C(=O)N1CCN(C(=O)C(=O)CC(=O)c2cccc(OCc3ccccc3)c2)CC1 |
| 94 µM | 4.7 µM | Cc1cc(C(=O)/C=C(\O)C(=O)O)ccc1Cl |
| > 100 µM | 17 µM | O=C(O)/C(O)=C/C(=O)c1ccccc1Cl |
| > 100 µM | 58 µM | O=C(O)/C(O)=C/C(=O)c1ccccc1F |
| > 100 µM | 16 µM | COC(=O)/C(O)=C/C(=O)c1ccc(OC)c(OCc2ccccc2)c1 |
| 91 µM | 3 µM | O=C(CC(=O)c1cccc(OCc2ccccc2)c1)C(=O)OC1CCN(C(=O)C(=O)CC(=O)c2cccc(OCc3ccccc3)c2)CC1 |
| > 100 µM | 7 µM | O=C(CC(=O)c1cccc(OCc2ccccc2)c1)C(=O)NC1CCC(NC(=O)C(=O)CC(=O)c2cccc(OCc3ccccc3)c2)CC1 (stereo not drawn) |
| 23 µM | < 0.4 µM | O=C(CC(=O)c1cccc(OCc2ccccc2)c1)C(=O)NC1CCN(C(=O)C(=O)CC(=O)c2cccc(OCc3ccccc3)c2)CC1 |
| > 100 µM | 25 µM | O=C(CC(=O)c1ccc(C(F)(F)F)cc1)C(=O)N1CCN(C(=O)C(=O)CC(=O)c2ccc(C(F)(F)F)cc2)CC1 |
| > 100 µM | 33 µM | O=C(O)/C(O)=C/C(=O)c1ccc(C(F)(F)F)cc1 |
| 55 µM | < 0.4 µM | COc1ccc(C(=O)/C=C(\O)C(=O)O)cc1OCc1ccccc1 |
| > 100 µM | > 100 µM | COC(=O)/C(O)=C/C(=O)c1ccccc1F |
| > 100 µM | 55 µM | O=C(CC(=O)c1ccccc1F)C(=O)NC1CCC(NC(=O)C(=O)CC(=O)c2ccccc2F)CC1 (stereo not drawn) |
| > 100 µM | > 100 µM | O=C(CC(=O)c1ccccc1Cl)C(=O)N1CCN(C(=O)C(=O)CC(=O)c2ccccc2Cl)CC1 |
| > 100 µM | 88 µM | O=C(CC(=O)c1ccc(F)cc1)C(=O)NC1CCN(C(=O)C(=O)CC(=O)c2ccc(F)cc2)CC1 |
| > 100 µM | 29 µM | O=C(CC(=O)c1ccc(F)cc1)C(=O)N1CCN(C(=O)C(=O)CC(=O)c2ccc(F)cc2)CC1 |
| 99 µM | 7 µM | COC(=O)/C(O)=C/C(=O)c1cccc(NC(=O)OCc2ccccc2)c1 |

| IC50 [1] | IC50 [2] | Structure (SMILES) |
| --- | --- | --- |
| 26 µM | 0.6 µM | COC(=O)/C(O)=C/C(=O)c1cccc(Cc2ccccc2F)c1 |
| > 100 µM | > 100 µM | COC(=O)/C(O)=C/C(=O)c1cccc(N(Cc2ccccc2)Cc2ccccc2)c1 |
| > 100 µM | 24.2 µM | O=C(O)/C(O)=C/C(=O)c1ccccc1 |
| > 100 µM | 26 µM | COc1cccc(C(=O)CC(=O)C(=O)NC2CCC(NC(=O)C(=O)CC(=O)c3cccc(OC)c3)CC2)c1 (stereo not drawn) |
| > 100 µM | 26 µM | COc1cccc(C(=O)CC(=O)C(=O)N2CCN(C(=O)C(=O)CC(=O)c3cccc(OC)c3)CC2)c1 |
| > 100 µM | 45 µM | O=C(O)/C(O)=C/C(=O)c1ccc([N+](=O)[O-])cc1 |
| > 100 µM | > 100 µM | COC(=O)/C(O)=C/C(=O)c1ccc(F)cc1 |
| > 100 µM | 35.5 µM | O=C(CC(=O)c1ccc(F)cc1)C(=O)NC1CCC(NC(=O)C(=O)CC(=O)c2ccc(F)cc2)CC1 (stereo not drawn) |
| 99 µM | 31 µM | O=C(CC(=O)c1ccccc1Cl)C(=O)NC1CCN(C(=O)C(=O)CC(=O)c2ccccc2Cl)CC1 |
| > 100 µM | 14 µM | COC(=O)/C(O)=C/C(=O)c1cccc(OCc2ccccc2)c1 |
| 19 µM | < 0.4 µM | O=C(O)/C(O)=C/C(=O)c1cccc(OCc2ccccc2)c1 |
| > 100 µM | 27 µM | COc1cccc(C(=O)/C=C(\O)C(=O)O)c1 |
| > 100 µM | 41 µM | O=C(CC(=O)c1ccc(C(F)(F)F)cc1)C(=O)NC1CCC(NC(=O)C(=O)CC(=O)c2ccc(C(F)(F)F)cc2)CC1 (stereo not drawn) |
| > 100 µM | 14 µM | CCCCCC12CCC(C(=O)Nc3cccc(C(=O)CC(=O)C(=O)O)c3)(CC1)CC2 |
| > 100 µM | 53 µM | COc1cccc(C(=O)CC(=O)C(=O)NC2CCN(C(=O)C(=O)CC(=O)c3cccc(OC)c3)CC2)c1 |
| > 100 µM | 100 µM | CC(C)(C)OC(=O)N1CCC(NC(=O)/C(O)=C/C(=O)c2ccc(F)cc2)CC1 |
| 92 µM | 30 µM | O=C(CC(=O)c1ccccc1Cl)C(=O)NC1CCC(NC(=O)C(=O)CC(=O)c2ccccc2Cl)CC1 (stereo not drawn) |
